Measurements collected from several papers.
Lines come from different studies, so protocols differ. pEC50, pIC50: −log10 of the molar value.
Organism: Leishmania major
Observed: parasite growth
Setting: promastigote

Compound | technique | time | quantity | result
CCCc1cn(CCN2CCN(C(=O)c3c(C)nc4ccc(Cl)cn34)CC2)nn1 | resazurin | 72 h | pIC50 | 3.32
CC(=O)Oc1ccc(-c2oc3cc(OC(C)=O)cc(O)c3c(=O)c2OC(C)=O)cc1 | – | 48 h | pIC50 | 4.83
CCCCCCCCCc1cn(CCN2CCN(C(=O)c3c(C)nc4ccc(Cl)cn34)CC2)nn1 | resazurin | 72 h | pIC50 | 4.21
C[C@@H]1[C@H](O)[C@@H](C)/C=C/C=C/C=C/C=C/C=C/C=C/C=C/[C@H](O[C@@H]2O[C@H](C)[C@@H](O)[C@H](N)[C@@H]2O)C[C@@H]2O[C@](O)(C[C@@H](O)C[C@@H](O)[C@H](O)CC[C@@H](O)C[C@@H](O)CC(=O)O[C@H]1C)C[C@H](O)[C@H]2C(=O)O | – | 48 h | pIC50 | 5.43
O=S(=O)(c1ccc(-c2ccc3ncnc(Nc4ccc(OCc5ccccc5)c(Cl)c4)c3c2)cc1)N1CCOCC1 | resazurin | – | pEC50 | 6.33
C[C@@H]1[C@H](O)[C@@H](C)/C=C/C=C/C=C/C=C/C=C/C=C/C=C/[C@H](O[C@@H]2O[C@H](C)[C@@H](O)[C@H](N)[C@@H]2O)C[C@@H]2O[C@](O)(C[C@@H](O)C[C@@H](O)[C@H](O)CC[C@@H](O)C[C@@H](O)CC(=O)O[C@H]1C)C[C@H](O)[C@H]2C(=O)O | – | – | pIC50 | 6.08
C[C@@H]1[C@H](O)[C@@H](C)/C=C/C=C/C=C/C=C/C=C/C=C/C=C/[C@H](O[C@@H]2O[C@H](C)[C@@H](O)[C@H](N)[C@@H]2O)C[C@@H]2O[C@](O)(C[C@@H](O)C[C@@H](O)[C@H](O)CC[C@@H](O)C[C@@H](O)CC(=O)O[C@H]1C)C[C@H](O)[C@H]2C(=O)O | – | 24 h | pIC50 | 6.61
CC1(C)OB(CC2c3ccccc3C(=O)N2C2CCCCC2)OC1(C)C (stereo not drawn) | – | – | pIC50 | 4.94
Cc1nc2ccc(Cl)cn2c1C(=O)N1CCN(Cc2cn(-c3cccc(Cl)c3)nn2)CC1 | resazurin | 72 h | pIC50 | 4.33
